Laboratory results reported in ChEMBL document CHEMBL5104202, “Structure-Uptake Relationship Studies of Oxazolidinones in Gram-Negative ESKAPE Pathogens” (J Med Chem, 2022).
Converted amounts (≈) assume the structure as drawn.

How the values were obtained:
[1] = tested on: Pseudomonas aeruginosa; experiment: Antibacterial activity against efflux pump lacking/recombinant OM pore producing Pseudomonas aeruginosa assessed as inhibition of bacterial growth; type: functional, organism-based
[2] = tested on: Pseudomonas aeruginosa; experiment: Antibacterial activity against efflux pump lacking/recombinant OM pore producing Pseudomonas aeruginosa incubated for 24 hrs by twofold serial dilution method; type: functional
Outline: (§1)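 MICs by twofold serial dilution in 96-well plates from 10 mM DMSO stocks. Cultures grown in the indicated media; for E. coli, A. baumannii and P. aeruginosa, inducers were 0.1% arabinose, 1% arabinose and 0.1 mM IPTG respectively.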

[3] = tested on: Escherichia coli; experiment: Antibacterial activity against Escherichia coli SQ110 DTC G2032A incubated for 24 hrs by twofold serial dilution method; type: functional
Outline: (§2)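 E. coli SQDTC (TolC-deficient, single rRNA operon) carrying LZD-resistant 23S rRNA substitutions. Compounds come from 10 mM DMSO stocks and are twofold serially diluted in 96-well plates.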

[4] = tested on: Escherichia coli; experiment: Antibacterial activity against efflux pump lacking/recombinant OM pore producing Escherichia coli assessed as inhibition of bacterial growth; type: functional, organism-based
[5] = tested on: Escherichia coli; experiment: Antibacterial activity against efflux pump lacking/recombinant OM pore producing Escherichia coli incubated for 24 hrs by twofold serial dilution method; type: functional
Outline: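 E. coli efflux-knockout/hyperporinated strain grown in M9 medium with 50 mM MOPS (pH 7.2) and 0.2% xylose. OM pore induced with 0.1% arabinose. Compounds come from 10 mM DMSO stocks and are twofold serially diluted in 96-well plates.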

[6] = tested on: Acinetobacter baumannii; experiment: Antibacterial activity against efflux pump lacking/recombinant OM pore producing Acinetobacter baumannii assessed as inhibition of bacterial growth; type: functional, organism-based
[7] = tested on: Staphylococcus aureus; experiment: Antibacterial activity against Staphylococcus aureus ATCC 25923 incubated for 24 hrs by twofold serial dilution method; type: functional; outline: as §1
[8] = tested on: Pseudomonas aeruginosa; experiment: Antibacterial activity against efflux pump lacking Pseudomonas aeruginosa assessed as inhibition of bacterial growth; type: functional, organism-based
[9] = tested on: Escherichia coli; experiment: Antibacterial activity against recombinant OM pore producing Escherichia coli assessed as inhibition of bacterial growth; type: functional, organism-based
[10] = tested on: Acinetobacter baumannii; experiment: Antibacterial activity against efflux pump lacking Acinetobacter baumannii assessed as inhibition of bacterial growth; type: functional, organism-based
[11] = tested on: Acinetobacter baumannii; experiment: Antibacterial activity against wild type Acinetobacter baumannii assessed as inhibition of bacterial growth; type: functional, organism-based
[12] = tested on: Escherichia coli; experiment: Antibacterial activity against Escherichia coli SQ110 incubated for 24 hrs by twofold serial dilution method; type: functional; outline: as §1
[13] = tested on: Acinetobacter baumannii; experiment: Antibacterial activity against efflux pump lacking/recombinant OM pore producing Acinetobacter baumannii incubated for 24 hrs by twofold serial dilution method; type: functional; outline: as §1
[14] = tested on: Pseudomonas aeruginosa; experiment: Antibacterial activity against wild type Pseudomonas aeruginosa assessed as inhibition of bacterial growth; type: functional, organism-based
[15] = tested on: Escherichia coli; experiment: Antibacterial activity against wild type Escherichia coli assessed as inhibition of bacterial growth; type: functional, organism-based
[16] = tested on: Escherichia coli; experiment: Antibacterial activity against efflux pump lacking Escherichia coli assessed as inhibition of bacterial growth; type: functional, organism-based
[17] = tested on: Pseudomonas aeruginosa; experiment: Antibacterial activity against recombinant OM pore producing Pseudomonas aeruginosa assessed as inhibition of bacterial growth; type: functional, organism-based
[18] = tested on: Acinetobacter baumannii; experiment: Antibacterial activity against recombinant OM pore producing Acinetobacter baumannii assessed as inhibition of bacterial growth; type: functional, organism-based
[19] = tested on: Escherichia coli; experiment: Antibacterial activity against Escherichia coli SQ110 DTC C2610A incubated for 24 hrs by twofold serial dilution method; type: functional; outline: as §2
[20] = tested on: Escherichia coli; experiment: Antibacterial activity against Escherichia coli SQ110 DTC incubated for 24 hrs by twofold serial dilution method; type: functional; outline: as §1

| Structure (SMILES) | IC50 [1] [µM] | MIC [2] [µM] | MIC [3] [µM] | IC50 [4] [µM] | MIC [5] [µM] | IC50 [6] [µM] | MIC [7] [µM] | IC50 [8] [µM] | IC50 [9] [µM] | IC50 [10] [µM] | IC50 [11] [µM] | MIC [12] [µM] | MIC [13] [µM] | IC50 [14] [µM] | IC50 [15] [µM] | IC50 [16] [µM] | IC50 [17] [µM] | IC50 [18] [µM] | MIC [19] [µM] | MIC [20] [µM] |
| --- | --- | --- | --- | --- | --- | --- | --- | --- | --- | --- | --- | --- | --- | --- | --- | --- | --- | --- | --- | --- |
| O=C1O[C@@H](CO)CN1c1ccc(-c2ccc(OC(F)(F)F)cc2)c(F)c1 | 3.1 | > 100 | > 100 | 18.8 | > 100 | 6.4 | 6.25 (≈ 2.32 µg/mL) | 18.6 | 76.9 | 16.3 | > 100 | > 100 | 25 | > 100 | > 100 | 17.2 | > 100 | 25.6 | > 100 | 100 (≈ 37.1 µg/mL) |
| Nc1ncc(-c2ccc(N3C[C@H](CO)OC3=O)cc2F)cn1 | 33 | 12.5 | 100 (≈ 30.4 µg/mL) | 1.5 | > 100 | 53 | 6.25 (≈ 1.9 µg/mL) | > 100 | 2 | 53 | > 100 | > 100 | 50 | > 100 | > 100 | 5.9 | > 100 | > 100 | 50 (≈ 15.2 µg/mL) | 25 (≈ 7.61 µg/mL) |
| C[n+]1ccc(-c2ccc(N3C[C@H](CO)OC3=O)cc2F)cc1 | 9.4 | > 100 | > 100 | 11 | > 100 | 13.8 | > 100 | 48.8 | 12.3 | 23.3 | 59.4 | 100 | > 100 | > 100 | 13.5 | 10 | 59.7 | 13.8 | 100 | 50 |
| O=C1O[C@@H](CO)CN1c1ccc(-c2ccc(CO)cc2)c(F)c1 | 5.5 | 6.25 | 50 (≈ 15.9 µg/mL) | 3.7 | 25 | 4.6 | 1.56 (≈ 0.495 µg/mL) | 5.3 | 17.6 | 4.4 | 45.3 | > 100 | 12.5 | > 100 | 67.9 | 3.9 | > 100 | 5.7 | 25 (≈ 7.93 µg/mL) | 12.5 (≈ 3.97 µg/mL) |
| C[n+]1cccc(-c2ccc(-c3ccc(N4C[C@H](CO)OC4=O)cc3F)cc2)c1 | 18.1 | 25 | 50 | 2.1 | 25 | 12.6 | 12.5 | 29.7 | 7.8 | 29.7 | > 100 | > 100 | 25 | > 100 | 98.4 | 1.2 | 28.1 | 13.9 | 25 | 12.5 |
